Consider 33 compounds from ChEMBL document CHEMBL1126550, “Nanomolar-affinity, non-peptide oxytocin receptor antagonists” (J Med Chem, 1993).

Assay [1] has as its target T1, Oxytocin receptor (Rattus norvegicus, UniProt P70536).
T1 sequence (P70536 whole entry): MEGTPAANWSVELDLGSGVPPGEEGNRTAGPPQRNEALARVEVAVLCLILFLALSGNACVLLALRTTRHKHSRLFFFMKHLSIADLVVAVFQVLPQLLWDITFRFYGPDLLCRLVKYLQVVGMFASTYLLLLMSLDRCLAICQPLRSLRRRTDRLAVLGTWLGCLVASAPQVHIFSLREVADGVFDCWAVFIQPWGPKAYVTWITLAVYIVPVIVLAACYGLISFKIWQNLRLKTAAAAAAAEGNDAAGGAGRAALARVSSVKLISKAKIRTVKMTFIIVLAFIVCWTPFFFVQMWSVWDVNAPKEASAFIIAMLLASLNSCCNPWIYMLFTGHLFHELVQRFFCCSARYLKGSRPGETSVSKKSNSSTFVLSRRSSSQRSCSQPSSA
Description: Inhibition of radioligand [3H]oxytocin binding at the oxytocin (OT) receptor in rat uterine tissue. The procedure, abridged: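 Uteri taken from rats given diethylstilbestrol dipropionate (0.3 mg/kg ip, 18–24 h before), crude membranes. 1 nM [3H]OT (30–60 Ci/mmol), equilibrium 60 min at 22 °C in 50 mM Tris-HCl, 5 mM MgCl2, 0.1% BSA, pH 7.4. Nonspecific binding with 1 mM unlabeled OT. Filtered on glass fiber. Initial single-concentration screen, then IC50 from seven concentrations by linear regression.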

Assay [2] has as its target Vasopressin V1 receptor (Rattus norvegicus, UniProt P48974+P30560). Description: Inhibition of radioligand [3H]AVP binding to the vasopressin V1 receptor in rat liver tissue. The procedure, abridged: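 Crude membranes from male rat liver (V1 sites) competed with 1 nM [3H]AVP (80–90 Ci/mmol). Equilibrium 30 min, 30 °C, buffer 100 mM Tris-HCl, 5 mM MgCl2, 0.1% BSA, 50 μM PMSF, 50 μg/mL bacitracin, pH 8.0. 10 μM unlabeled AVP for nonspecific binding. Filtration through glass-fiber filters. IC50 from linear regression over seven concentrations.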

The target of assay [3] is Vasopressin V2 receptor (Rattus norvegicus, UniProt Q00788). Description: Inhibition of radioligand [3H]-AVP binding to the vasopressin V2 receptor in rat kidney tissue. In a few lines: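 [3H]AVP (80–90 Ci/mmol) at 2 nM competed on crude membranes from male rat kidney medulla (V2 sites). Equilibrium 30 min at 30 °C in 100 mM Tris-HCl, 5 mM MgCl2, 0.1% BSA, 50 μM PMSF, 50 μg/mL bacitracin, pH 8.0. Nonspecific binding with 10 μM unlabeled AVP. Glass-fiber filtration. IC50 by linear regression of % inhibition vs log concentration, seven concentrations.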
Chain of Vasopressin V2 receptor (Q00788 whole entry): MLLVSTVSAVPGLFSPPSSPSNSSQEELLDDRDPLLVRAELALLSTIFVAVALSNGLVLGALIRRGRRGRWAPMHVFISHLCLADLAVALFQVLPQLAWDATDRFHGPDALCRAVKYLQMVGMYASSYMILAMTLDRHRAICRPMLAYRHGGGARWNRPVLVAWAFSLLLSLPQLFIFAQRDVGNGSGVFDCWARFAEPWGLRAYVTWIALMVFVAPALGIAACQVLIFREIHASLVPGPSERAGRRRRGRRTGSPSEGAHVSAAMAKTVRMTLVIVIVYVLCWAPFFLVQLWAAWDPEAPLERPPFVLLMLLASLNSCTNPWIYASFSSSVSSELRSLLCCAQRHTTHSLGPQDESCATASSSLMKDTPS

The term IC50 denotes the midpoint of a concentration-inhibition curve. A higher IC50 goes with a need for much substance. For `CC1(C)[C@@H]2CC[C@@]1(CS(=O)(=O)N1CCC3(C=Cc4ccccc43)CC1)[C@@](O)(CNC(=O)Cc1c[nH]cn1)C2`, the concentration for half-maximal inhibition (IC50) in assay [1] is 45 nM; in assay [2] it was > 300 nM; in assay [3], > 3000 nM.

Consider `CC1NC(=O)N([C@H]2C[C@H]3CC[C@]2(CS(=O)(=O)N2CCC4(CCc5ccccc54)CC2)C3(C)C)C1=O` (some centres undefined), for which the IC50 is 14 nM in assay [1], 710 nM in assay [2] and 2100 nM in assay [3].

`CC1(C)[C@@H]2CC[C@@]1(CS(=O)(=O)N1CCC3(C=Cc4ccccc43)CC1)[C@@](O)(CCNC(=O)CC1CN3CCC1CC3)C2` (some centres undefined): the IC50 was found to be 100 nM in assay [1], 640 nM in assay [2] and 6200 nM in assay [3].

Turning to `CC1(C)[C@@H]2CC[C@@]1(CS(=O)(=O)N1CCC3(CCc4ccccc43)CC1)[C@@H](NC(=O)C1CC(S(C)(=O)=O)CN1)C2` (some centres undefined), the IC50 in assay [1] is 100 nM; in assay [2], 4000 nM; in assay [3], 5500 nM.

Consider `CC1(C)[C@@H]2CC[C@@]1(CS(=O)(=O)N1CCC3(CCc4ccccc43)CC1)[C@@H](N1C(=O)NC(CN)C1=O)C2` (some centres undefined), for which the values for the IC50 in assay [1], in assay [2] and in assay [3] were 35 nM, 490 nM and 2100 nM, respectively.

As to `CCCS(=O)(=O)N[C@H]1C[C@H]2CC[C@]1(CS(=O)(=O)N1CCC3(CCc4ccccc43)CC1)C2(C)C`, the IC50 was 310 nM in assay [1], > 1000 nM in assay [2] and 10000 nM in assay [3].

In the case of `CC(=O)NC[C@@]1(O)C[C@H]2CC[C@]1(CS(=O)(=O)N1CCC3(C=Cc4ccccc43)CC1)C2(C)C`, the IC50 was 130 nM in assay [1], > 1000 nM in assay [2] and 10000 nM in assay [3].

For the compound `CC1(C)[C@@H]2CC[C@@]1(CS(=O)(=O)N1CCC3(CCc4ccccc43)CC1)[C@H](NC(=O)Cc1c[nH]cn1)C2`, the half-inhibitory concentration (IC50) in assay [1] turned out to be 830 nM; in assay [2], 5100 nM; in assay [3], 13000 nM.

`CC(=O)NCC[C@@]1(O)C[C@H]2CC[C@]1(CS(=O)(=O)N1CCC3(C=Cc4ccccc43)CC1)C2(C)C`: the half-inhibitory concentration (IC50) was 150 nM in assay [1], 2700 nM in assay [2] and 30000 nM in assay [3].

With `CC1(C)[C@@H]2CC[C@@]1(CS(=O)(=O)N1CCC3(CCc4ccccc43)CC1)[C@@H](N1C(=O)NC(Cc3cccnc3)C1=O)C2` (some centres undefined), the figures for the IC50 in assay [1], in assay [2] and in assay [3] were 36 nM, > 300 nM and > 300 nM, respectively.

On to `CN(C)[C@H](Cc1c[nH]cn1)C(=O)N[C@H]1C[C@H]2CC[C@]1(CS(=O)(=O)N1CCC3(CCc4ccccc43)CC1)C2(C)C`, for which the IC50 in assay [1] was determined as 49 nM; in assay [2], 1700 nM; in assay [3] it was 3400 nM.

Turning to `CC1(C)[C@@H]2CC[C@@]1(CS(=O)(=O)N1CCC3(CCc4ccccc43)CC1)[C@@H](N1C(=O)C3CC(O)CN3C1=O)C2` (some centres undefined), the values for the IC50 in assay [1], in assay [2] and in assay [3] were 20 nM, 500 nM and 3200 nM, respectively.

Regarding `CC1(C)[C@@H]2CC[C@@]1(CS(=O)(=O)N1CCC3(CCc4ccccc43)CC1)[C@@H](NC(=O)Cc1[nH]cnc1Br)C2`, the IC50 is 110 nM in assay [1], 8100 nM in assay [2] and 15000 nM in assay [3].

Regarding `C[S+]([O-])CCC(N)C(=O)N[C@H]1C[C@H]2CC[C@]1(CS(=O)(=O)N1CCC3(CCc4ccccc43)CC1)C2(C)C` (some centres undefined), the IC50 in assay [1] is 54 nM; in assay [2], 3600 nM; in assay [3], 7400 nM.

Regarding `CCC(C)(C)C(=O)NCC[C@@]1(O)C[C@H]2CC[C@]1(CS(=O)(=O)N1CCC3(C=Cc4ccccc43)CC1)C2(C)C`, the IC50 in assay [1] was 45 nM; in assay [2] it was 2300 nM; in assay [3] it was 13000 nM.

Consider `CC1(C)[C@@H]2CC[C@@]1(CS(=O)(=O)N1CCC3(CCc4ccccc43)CC1)[C@@H](NC(=O)Cc1nnn[nH]1)C2`, for which the IC50 in assay [1] was 220 nM; in assay [2], > 3000 nM; in assay [3] it was > 3000 nM.

With `Cn1cnc(CC(=O)N(CCS(C)(=O)=O)[C@H]2C[C@H]3CC[C@]2(CS(=O)(=O)N2CCC4(CCc5ccccc54)CC2)C3(C)C)c1`, the IC50 was 6 nM in assay [1], 320 nM in assay [2] and 650 nM in assay [3].

On to `CCN(CC)C(CCS(C)(=O)=O)C(=O)N[C@H]1C[C@H]2CC[C@]1(CS(=O)(=O)N1CCC3(CCc4ccccc43)CC1)C2(C)C` (some centres undefined), for which the concentration for half-maximal inhibition (IC50) in assay [1] was determined as 30 nM; in assay [2], 2100 nM; in assay [3] it was 1500 nM.

`CC1(C)[C@@H]2CC[C@@]1(CS(=O)(=O)N1CCC3(CCc4ccccc43)CC1)[C@@H](NC(=O)Cn1ccnc1)C2`: the IC50 in assay [1] came to 120 nM; in assay [2], 16000 nM; in assay [3], 10000 nM.

Consider `CC1(C)[C@@H]2CC[C@@]1(CS(=O)(=O)N1CCC3(CCc4ccccc43)CC1)[C@@H](NC(=O)NC1CN3CCC1CC3)C2` (single isomer, unassigned; isomer A), for which the IC50 in assay [1] stood at 47 nM; in assay [2] it was 1700 nM; in assay [3], 8700 nM.

For the compound `CC1(C)[C@@H]2CC[C@@]1(CS(=O)(=O)N1CCC3(CCc4ccccc43)CC1)[C@@H](N1C(=O)NC(CNc3n[nH]c(N)n3)C1=O)C2` (some centres undefined), the IC50 in assay [1] amounted to 6.7 nM; in assay [2], 120 nM; in assay [3] it was 450 nM.

On to `CC1(C)[C@@H]2CC[C@@]1(CS(=O)(=O)N1CCC3(C=Cc4ccccc43)CC1)[C@@](O)(CCNC(=O)Cc1nnn[nH]1)C2`, for which the IC50 was 300 nM in assay [1], > 3000 nM in assay [2] and > 3000 nM in assay [3].

Regarding `CC1(C)[C@@H]2CC[C@@]1(CS(=O)(=O)N1CCC3(CCc4ccccc43)CC1)[C@@H](NC(=O)C(CCS(C)(=O)=O)c1c[nH]cn1)C2` (stereo in doubt), the IC50 in assay [1] is 11 nM; in assay [2] it was 1500 nM; in assay [3], 2900 nM.

Take `CC1(C)[C@@H]2CC[C@@]1(CS(=O)(=O)N1CCC3(CCc4ccccc43)CC1)[C@](O)(CNC(=O)C(N)CS(C)(=O)=O)C2` (some centres undefined): the IC50 in assay [1] stood at 40 nM; in assay [2], 1100 nM; in assay [3], 3000 nM.

On to `CC1(C)[C@@H]2CC[C@@]1(CS(=O)(=O)N1CCC3(CCc4ccccc43)CC1)[C@@H](N1CCC(N)C1=O)C2` (some centres undefined), for which the figures for the IC50 in assay [1], in assay [2] and in assay [3] were 60 nM, 1700 nM and 5500 nM, respectively.

Take `CN(C)C(CCS(C)(=O)=O)C(=O)N[C@H]1C[C@H]2CC[C@]1(CS(=O)(=O)N1CCC3(CCc4ccccc43)CC1)C2(C)C` (some centres undefined): the figures for the concentration for half-maximal inhibition (IC50) in assay [1], in assay [2] and in assay [3] were 4.9 nM, 530 nM and 1300 nM, respectively.

As to `CC1(C)[C@@H]2CC[C@@]1(CS(=O)(=O)N1CCC3(C=Cc4ccccc43)CC1)[C@@](O)(CCNC(=O)C1=CCC(=O)N=C1)C2`, the IC50 in assay [1] turned out to be 49 nM; in assay [2], 1000 nM; in assay [3], 2600 nM.

On to `CC1(C)[C@@H]2CC[C@@]1(CS(=O)(=O)N1CCC3(CCc4ccccc43)CC1)[C@@H](NC(=O)CCc1ccccc1)C2`, for which the IC50 in assay [1] is 530 nM; in assay [2], 10000 nM; in assay [3], > 10000 nM.

In the case of `CC1(C)[C@@H]2CC[C@@]1(CS(=O)(=O)N1CCC3(CCc4ccccc43)CC1)[C@@H](N1C(=O)CN(Cc3nn[nH]n3)C1=O)C2`, the half-inhibitory concentration (IC50) is 49 nM in assay [1], 2000 nM in assay [2] and 4400 nM in assay [3].

Turning to `CC1(C)[C@@H]2CC[C@@]1(CS(=O)(=O)N1CCC3(CCc4ccccc43)CC1)[C@@H](NC(=O)[C@H](CCC(N)=O)NC(=O)CCN)C2`, the IC50 in assay [1] was 6.3 nM; in assay [2], 490 nM; in assay [3], 1800 nM.

On to `CC1(C)[C@@H]2CC[C@@]1(CS(=O)(=O)N1CCC3(CCc4ccccc43)CC1)[C@@H](NC(=O)NCCc1c[nH]cn1)C2`, for which the IC50 in assay [1] turned out to be 68 nM; in assay [2] it was 4700 nM; in assay [3], 14000 nM.

`CC1(C)[C@@H]2CC[C@@]1(CS(=O)(=O)N1CCC3(C=Cc4ccccc43)CC1)[C@@](O)(CNC(=O)Cc1ccccn1)C2`: the half-maximal inhibitory concentration (IC50) in assay [1] is 81 nM; in assay [2], 830 nM; in assay [3], 4700 nM.

Turning to `CCC(C(=O)N[C@H]1C[C@H]2CC[C@]1(CS(=O)(=O)N1CCC3(CCc4ccccc43)CC1)C2(C)C)c1c[nH]cn1` (some centres undefined), the concentration for half-maximal inhibition (IC50) in assay [1] was 170 nM; in assay [2] it was 4000 nM; in assay [3], 15000 nM.
